In ChEMBL document CHEMBL1138950, “Benzimidazole derivatives bearing substituted biphenyls as hepatitis C virus NS5B RNA-dependent RNA polymerase inhibitors: structure-activity relationship studies and identification of a potent and highly selective inhibitor JTK-109” (J Med Chem, 2006):

Assays:
DNA polymerase beta = DNA polymerase beta (Homo sapiens, UniProt P06746); experiment: Inhibition of DNA polymerase beta
Cytochrome P450 2D6 [1] = target: T1, Cytochrome P450 2D6 (Homo sapiens, UniProt P10635); experiment: Inhibition of CYP450 2D6; format: ADME
[2] = Liver concentration in rat at 10 mg/kg, po after 2 hrs; format: ADME, organism-based; parameters: dose 10 mg/kg, route oral; conditions: read-out: Drug uptake
Cytochrome P450 2C9 [3] = target: T2, Cytochrome P450 2C9 (Homo sapiens, UniProt P11712); experiment: Induction of CYP450 2C9; format: ADME
Cytochrome P450 2D6 [4] = target: T1, Cytochrome P450 2D6; experiment: Induction of CYP450 2D6; format: ADME
[5] = target: T3, RNA-directed RNA polymerase (Hepacivirus hominis, UniProt O39930); experiment: Inhibition of HCV 3a NS5B RNA dependent RNA polymerase
How it was run: (§1)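 IC50 from the mean of four independent experiments; standard deviations within 30% of the mean.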

[6] = target: T3, RNA-directed RNA polymerase; experiment: Inhibition of HCV 1b BK six His-tagged C-terminal truncated 544 amino acid NS5B RNA dependent RNA polymerase; parameters: species or system Hepatitis C virus subtype 1b
How it was run: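 HCV genotype 1b (BK) NS5B lacking 47 C-terminal residues, His6-tagged, E. coli-expressed; 7 nM enzyme with 5 µg HCV 3′X RNA template-primer, 50 µM each ATP/GTP/CTP, 2 µM UTP plus [3H]-UTP; pH 7.5 Tris, 5 mM MgCl2. Compounds in DMSO (5% final). 60 min at 25 °C; TCA-precipitable radioactivity read. Triplicate, mean of three experiments.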

[7] = target: Human immunodeficiency virus type 1 reverse transcriptase (Human immunodeficiency virus 1, UniProt Q72547); experiment: Inhibition of HIV reverse transcriptase
[8] = target: T3, RNA-directed RNA polymerase; experiment: Inhibition of HCV 2a NS5B RNA dependent RNA polymerase; parameters: species or system Hepatitis C virus subtype 2a; how it was run: as §1
[9] = target: T3, RNA-directed RNA polymerase; experiment: Inhibition of HCV 1a NS5B RNA dependent RNA polymerase; parameters: species or system Hepatitis C virus subtype 1a; how it was run: as §1
Cytochrome P450 2C9 [10] = target: T2, Cytochrome P450 2C9; experiment: Inhibition of CYP450 2C9; format: ADME
Hepatitis C virus = experiment: Inhibition of HCV subgenomic RNA replication in Huh5-2 cells after 48 hrs by replicon assay; format: functional, organism-based, Hepacivirus hominis; conditions: Huh-5-2, 48 h
How it was run: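 Huh-5-2 cells (Huh-7-derived, genotype 1b subgenomic replicon with luciferase reporter) seeded at 5 × 10^3 per well in DMEM with 10% FBS, 37 °C, 5% CO2; compounds added next day, 48 h exposure; luciferase activity read. EC50 is the concentration reducing replication by 50%. Triplicate, mean of three experiments.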

[11] = Oral bioavailability in rat at 10 mg/kg; format: ADME, organism-based; conditions: in vivo
[12] = Therapeutic index, CC50 for viability of Huh5-2 cells/EC50 for inhibition of HCV subgenomic RNA replication; format: cell-based, Huh-5-2; conditions: human, read-out: Ratio CC50/EC50
[13] = Plasma concentration in rat at 30 mg/kg, po after 2 hrs; format: ADME, organism-based; parameters: dose 30 mg/kg, route oral
How it was run: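 Rats dosed orally at 30 mg/kg; plasma sampled at 1 and 2 h; n = 2 or 3.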

[14] = target: T4, DNA polymerase subunit gamma-1 (Homo sapiens, UniProt P54098); experiment: Inhibition of DNA polymerase gamma
T4 sequence (P54098 whole entry): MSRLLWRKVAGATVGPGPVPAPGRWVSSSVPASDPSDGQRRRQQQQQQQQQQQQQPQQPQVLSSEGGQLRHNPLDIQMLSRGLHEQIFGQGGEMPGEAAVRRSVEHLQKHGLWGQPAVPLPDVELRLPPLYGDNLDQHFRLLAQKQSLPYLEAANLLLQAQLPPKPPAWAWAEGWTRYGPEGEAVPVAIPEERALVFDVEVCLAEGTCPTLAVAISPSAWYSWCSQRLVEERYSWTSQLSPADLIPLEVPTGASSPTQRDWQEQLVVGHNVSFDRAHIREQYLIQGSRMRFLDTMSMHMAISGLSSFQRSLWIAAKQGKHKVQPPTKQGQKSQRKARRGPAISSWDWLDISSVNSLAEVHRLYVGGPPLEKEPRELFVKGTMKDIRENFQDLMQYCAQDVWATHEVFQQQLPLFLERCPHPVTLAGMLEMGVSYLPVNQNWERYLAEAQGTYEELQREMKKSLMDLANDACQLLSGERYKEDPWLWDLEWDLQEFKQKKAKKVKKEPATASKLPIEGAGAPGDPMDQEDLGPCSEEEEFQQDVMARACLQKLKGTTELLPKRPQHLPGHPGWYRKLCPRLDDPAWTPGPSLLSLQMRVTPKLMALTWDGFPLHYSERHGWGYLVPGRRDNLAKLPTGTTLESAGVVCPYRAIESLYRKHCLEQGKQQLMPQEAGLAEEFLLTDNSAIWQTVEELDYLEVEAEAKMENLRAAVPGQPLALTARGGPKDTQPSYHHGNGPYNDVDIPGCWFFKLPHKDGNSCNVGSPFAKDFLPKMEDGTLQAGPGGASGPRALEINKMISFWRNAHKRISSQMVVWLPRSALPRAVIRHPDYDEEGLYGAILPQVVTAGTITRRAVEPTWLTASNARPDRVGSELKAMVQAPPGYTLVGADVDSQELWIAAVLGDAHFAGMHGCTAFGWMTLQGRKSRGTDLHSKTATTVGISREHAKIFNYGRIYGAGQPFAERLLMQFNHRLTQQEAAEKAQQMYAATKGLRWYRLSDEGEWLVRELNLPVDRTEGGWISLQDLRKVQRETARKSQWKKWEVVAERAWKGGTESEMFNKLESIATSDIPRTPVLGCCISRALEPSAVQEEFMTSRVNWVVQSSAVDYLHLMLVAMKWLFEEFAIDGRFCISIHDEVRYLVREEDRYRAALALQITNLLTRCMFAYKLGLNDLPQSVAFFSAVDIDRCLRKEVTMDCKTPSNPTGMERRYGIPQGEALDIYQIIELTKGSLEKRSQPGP

T3 sequence (O39930 whole entry): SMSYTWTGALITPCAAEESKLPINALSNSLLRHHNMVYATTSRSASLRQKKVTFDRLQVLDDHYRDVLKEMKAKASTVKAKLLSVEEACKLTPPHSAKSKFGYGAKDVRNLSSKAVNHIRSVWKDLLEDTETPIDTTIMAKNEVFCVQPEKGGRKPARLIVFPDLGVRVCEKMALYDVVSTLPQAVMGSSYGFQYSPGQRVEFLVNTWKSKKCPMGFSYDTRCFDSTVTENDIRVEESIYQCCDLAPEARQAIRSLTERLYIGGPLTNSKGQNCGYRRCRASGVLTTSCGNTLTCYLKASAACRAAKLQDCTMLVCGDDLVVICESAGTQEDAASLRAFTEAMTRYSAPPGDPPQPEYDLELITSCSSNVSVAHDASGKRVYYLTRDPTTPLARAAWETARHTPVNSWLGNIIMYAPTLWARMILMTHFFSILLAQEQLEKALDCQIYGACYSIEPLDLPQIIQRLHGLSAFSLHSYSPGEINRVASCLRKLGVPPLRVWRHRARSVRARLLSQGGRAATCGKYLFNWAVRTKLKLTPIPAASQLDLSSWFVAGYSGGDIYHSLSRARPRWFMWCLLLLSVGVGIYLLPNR
T1 sequence (P10635 whole entry): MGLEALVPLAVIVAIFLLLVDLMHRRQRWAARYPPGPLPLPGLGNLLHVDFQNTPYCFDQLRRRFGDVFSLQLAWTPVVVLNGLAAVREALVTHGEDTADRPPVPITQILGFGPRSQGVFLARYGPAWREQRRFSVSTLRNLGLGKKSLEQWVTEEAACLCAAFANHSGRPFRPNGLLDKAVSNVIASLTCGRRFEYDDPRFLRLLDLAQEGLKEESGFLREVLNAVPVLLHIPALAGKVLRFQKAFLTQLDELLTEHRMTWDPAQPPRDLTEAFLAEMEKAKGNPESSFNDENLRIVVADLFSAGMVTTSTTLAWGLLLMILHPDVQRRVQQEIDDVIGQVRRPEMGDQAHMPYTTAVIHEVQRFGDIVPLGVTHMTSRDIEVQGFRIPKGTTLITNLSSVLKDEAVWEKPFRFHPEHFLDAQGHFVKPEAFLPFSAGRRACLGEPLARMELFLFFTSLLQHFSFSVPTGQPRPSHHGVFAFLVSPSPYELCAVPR
T2 sequence (P11712 whole entry): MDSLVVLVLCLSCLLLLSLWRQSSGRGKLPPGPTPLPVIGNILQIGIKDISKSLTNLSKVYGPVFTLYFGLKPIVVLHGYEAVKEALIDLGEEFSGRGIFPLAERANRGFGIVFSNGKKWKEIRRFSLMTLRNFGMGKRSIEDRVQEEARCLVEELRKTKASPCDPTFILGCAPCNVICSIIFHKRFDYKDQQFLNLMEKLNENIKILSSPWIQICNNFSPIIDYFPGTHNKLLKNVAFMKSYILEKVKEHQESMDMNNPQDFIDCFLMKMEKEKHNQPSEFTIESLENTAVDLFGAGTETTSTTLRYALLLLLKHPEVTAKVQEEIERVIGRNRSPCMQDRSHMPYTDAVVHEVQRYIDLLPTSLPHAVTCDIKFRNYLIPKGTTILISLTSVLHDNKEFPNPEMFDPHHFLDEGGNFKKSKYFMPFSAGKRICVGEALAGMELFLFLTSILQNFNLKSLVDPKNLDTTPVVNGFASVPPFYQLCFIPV

Which IC50 (DNA polymerase beta) does the source give for O=C(O)c1ccc2c(c1)nc(-c1ccc(OCc3cc(N4CCCC4=O)ccc3-c3ccc(Cl)cc3)cc1F)n2C1CCCCC1 here?
Its IC50 is > 10000 nM.

What about the Inhibition (Cytochrome P450 2D6 [1]) of the same compound?
The Inhibition was “Not Active”.

And the concentration at 2 h [2]?
The concentration at 2 h was 78.5 µM.

What about the Activity (Cytochrome P450 2C9 [3]) of the same compound?
Its Activity is “Not Active”.

What about the Activity (Cytochrome P450 2D6 [4]) of the same compound?
The Activity was “Not Active”.

And the IC50 [5]?
The IC50 was 61 nM.

What about the IC50 [6] of the same compound?
Its IC50 is 17 nM.

What about the IC50 [7] of the same compound?
The IC50 was > 10000 nM.

What about the IC50 [8] of the same compound?
Its IC50 is 6400 nM.

What about the IC50 [9] of the same compound?
Its IC50 is 62 nM.

What about the Inhibition (Cytochrome P450 2C9 [10]) of the same compound?
The Inhibition was “Not Active”.

And the EC50 (Hepatitis C virus)?
The EC50 was 320 nM.

What about the bioavailability [11] of the same compound?
The bioavailability was 36%.

And the selectivity ratio [12]?
The selectivity ratio was 78.

And the concentration at 2 h [13]?
Its concentration at 2 h is 4.5 µM.

And the IC50 [14]?
Its IC50 is > 10000 nM.
